Data published in ChEMBL document CHEMBL2176971 (Bioorg Med Chem Lett, 2012).

Experiments:
[1] = AUCall in rat at 2 mg/kg, iv; format: ADME, organism-based; parameters: dose 2 mg/kg, route intravenous; details: plasma
[2] = Cmax in rat at 2 mg/kg, iv; format: ADME, organism-based; parameters: dose 2 mg/kg, route intravenous; details: in vivo
[3] = Apparent volume of distribution in rat at 2 mg/kg, iv; format: ADME, organism-based; parameters: dose 2 mg/kg, route intravenous; details: in vivo, read-out: Vz
[4] = Solubility of the compound; format: physicochemical
Rattus norvegicus [5] = assay: AUCall in rat assessed as sulfoxide metabolite level at 20 mg/kg, po; format: ADME, organism-based, Plasma; parameters: dose 20 mg/kg, route oral; details: in vivo
Procedure, shortened: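 Rats given the parent sulfide compound orally at 20 mg/kg, with plasma monitored for its in vivo sulfoxide metabolite; exposure to that metabolite is reported as AUCall. A separate i.v. dose of 2 mg/kg in rats was also monitored for this metabolite.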

[6] = Oral bioavailability in dog at 10 mg/kg; format: ADME, organism-based, Canis lupus familiaris; details: in vivo
Procedure, shortened: (§1)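 Dogs dosed orally at 10 mg/kg; plasma pharmacokinetic parameters determined.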

[7] = AUCall in dog at 2 mg/kg, iv; format: ADME, organism-based, Canis lupus familiaris; parameters: dose 2 mg/kg, route intravenous; details: plasma
[8] = Tmax in dog at 10 mg/kg, po; format: ADME, organism-based, Canis lupus familiaris; parameters: dose 10 mg/kg, route oral; details: in vivo; procedure, shortened: as §1
[9] = AUCall in dog at 10 mg/kg, po; format: ADME, organism-based, Canis lupus familiaris; parameters: dose 10 mg/kg, route oral; details: plasma
[10] = Cmax in dog at 10 mg/kg, po; format: ADME, organism-based, Canis lupus familiaris; parameters: dose 10 mg/kg, route oral; details: in vivo; procedure, shortened: as §1
[11] = Tmax in rat at 20 mg/kg, po; format: ADME, organism-based; parameters: dose 20 mg/kg, route oral; details: in vivo
Rattus norvegicus [12] = assay: Drug metabolism in rat assessed as sulfoxide metabolite formation at 2 mg/kg, iv; format: ADME, organism-based; parameters: dose 2 mg/kg, route intravenous; details: in vivo
Procedure, shortened: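 Rats dosed i.v. at 2 mg/kg and plasma monitored in vivo for the sulfoxide metabolite. AUCall was also measured after 20 mg/kg oral dosing.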

[13] = AUCall in rat at 20 mg/kg, po; format: ADME, organism-based; parameters: dose 20 mg/kg, route oral; details: plasma
[14] = Apparent volume of distribution in dog at 2 mg/kg, iv; format: ADME, organism-based, Canis lupus familiaris; parameters: dose 2 mg/kg, route intravenous; details: in vivo, read-out: Vz
[15] = Cmax in dog at 2 mg/kg, iv; format: ADME, organism-based, Canis lupus familiaris; parameters: dose 2 mg/kg, route intravenous; details: in vivo
[16] = Cmax in rat at 20 mg/kg, po; format: ADME, organism-based; parameters: dose 20 mg/kg, route oral; details: in vivo
[17] = Oral bioavailability in rat at 20 mg/kg; format: ADME, organism-based; details: in vivo

COC(=O)c1ccc2c(c1)c1c(n2CCCNc2nc(OC)cc(OC)n2)CCCC1
AUC [1]: 521 ng·h/mL | Cmax [2]: 182 ng/mL | Vd [3]: 11.3 L/kg

COc1cc(OC)nc(NCCCn2c3c(c4cc(S(C)(=O)=O)ccc42)CCCC3)n1
AUC [1]: 902 ng·h/mL | Cmax [2]: 1080 ng/mL | Vd [3]: 3.51 L/kg

CCc1cc(CC)nc(OCCCn2c3c(c4cc(-c5nc(C)no5)ccc42)CCCC3)n1
AUC [1]: 497 ng·h/mL | Cmax [2]: 1050 ng/mL | Vd [3]: 18.9 L/kg

Cc1noc(-c2ccc3c(c2)c2c(n3CCCS(=O)(=O)N(C)C)CCCC2)n1
AUC [1]: 520 ng·h/mL | Cmax [2]: 1240 ng/mL | Vd [3]: 3.96 L/kg

Cc1noc(-c2ccc3c(c2)c2c(n3CCCOc3cc(F)cc(F)c3)CCCC2)n1
AUC [1]: 404 ng·h/mL | Cmax [2]: 821 ng/mL | Vd [3]: 22.1 L/kg

Cc1noc(-c2ccc3c(c2)c2c(n3CCCSc3cc(F)cc(F)c3)CCCC2)n1
solubility [4]: > 1000 µg/mL | AUC (Rattus norvegicus [5]): 143 ng·h/mL | bioavailability [6]: 34% | AUC [7]: 1750 ng·h/mL | AUC [1]: 1180 ng·h/mL | Tmax [8]: 2 h | AUC [9]: 2010 ng·h/mL | Cmax [10]: 625 ng/mL | Tmax [11]: 2.33 h | Drug metabolism (Rattus norvegicus [12]): Not Active | AUC [13]: 4230 ng·h/mL | Vd [14]: 1.8 L/kg | Cmax [15]: 3880 ng/mL | Cmax [2]: 2990 ng/mL | Cmax [16]: 955 ng/mL | Vd [3]: 3.64 L/kg

Cc1noc(-c2ccc3c(c2)c2c(n3CC(F)COc3cc(F)cc(F)c3)CCCC2)n1 (stereo not drawn)
AUC [1]: 691 ng·h/mL | Tmax [11]: 2.67 h | AUC [13]: 3140 ng·h/mL | Cmax [2]: 1710 ng/mL | Cmax [16]: 747 ng/mL | Vd [3]: 5.52 L/kg | bioavailability [17]: 38%
